Here are results for 16 molecules from ChEMBL document CHEMBL1153346, “Structure-activity study of pentamidine analogues as antiprotozoal agents” (J Med Chem, 2009).

Structures are written as SMILES. Active and inactive are the calls of the source. The rule behind the calls is not given here. Bounds are passed on as bounds.

In data set [1] the test system is Trypanosoma brucei rhodesiense. The experiment in a line: Antitrypanosomal activity against Trypanosoma brucei rhodesiense STIB900 trypomastigotes infected in NMRI mouse assessed as mouse survival at 20 mg/kg, ip administered from day 3 to day 6 postinfection. It is filed as functional. To be noted: route intraperitoneal. An outline of the steps:
(§1)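 STIB900 acute mouse model. Dosing was intraperitoneal, daily for four days, in DMSO diluted with water to 10% final DMSO. An infected untreated control group was kept. Tail blood was checked for parasitemia to day 60, and deaths were recorded to give mean survival days. Mice surviving and aparasitemic at day 60 counted as cured.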

Data set [2] has as its system L6. The experiment in a line: Cytotoxicity against rat L6 cells after 70 hrs by alamar blue assay. To be noted: L6, 70 h. In kind it is cell-based. The method, boiled down: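 L6 rat myoblasts, 4000 per well, in RPMI 1640 with 2 mM L-glutamine, HEPES, NaHCO₃ and 10% FBS. Exposed to serial dilutions (DMSO ≤1%) for 70 h at 37 °C in humidified 5% CO₂. Resazurin then added for 2-3 h; fluorescence read at ex 536/em 588 nm. IC50 from sigmoidal curves; two independent runs in duplicate.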
A general note: Alamar Blue is a resazurin reagent that responds to reducing activity.

Data set [3] has as its system Trypanosoma brucei rhodesiense. Kind of data set: Antiprotozoal activity against Trypanosoma brucei rhodesiense STIB900 trypomastigotes after 70 hrs by alamar blue assay. In kind it is functional, organism-based. An outline of the steps: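 Bloodstream forms, 2000 per well, in MEM with Earle's salts plus 0.2 mM 2-mercaptoethanol, 1 mM pyruvate, 0.5 mM hypoxanthine and 15% heat-inactivated horse serum. Exposed to serial dilutions (DMSO ≤1%) for 70 h at 37 °C in 5% CO₂. Resazurin then added for a further 2-6 h. IC50 from sigmoidal curves; two independent runs in duplicate.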

The nature of data set [4]: Selectivity index, ratio of IC50 for rat L6 cells to IC50 for Trypanosoma brucei rhodesiense STIB900 trypomastigotes. In kind it is toxicity, cell-based. To be noted: read-out: Ratio IC50. An outline of the steps: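 Ratio of L6 IC50 to STIB900 IC50. L6 cells: 4000/well in RPMI 1640 with 10% FBS, 70 h at 37 °C. Bloodstream forms: 2000/well in supplemented MEM with 15% horse serum, 70 h at 37 °C. Both read by Alamar blue fluorescence; IC50s from sigmoidal curves, two independent runs in duplicate.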

For data set [5], the system named is Plasmodium falciparum. The experiment in a line: Antiprotozoal activity after 48 hrs against chloroquine-resistant Plasmodium falciparum K1 infected erythrocytes by [3H]hypoxanthine uptake. In kind it is functional, organism-based. An outline of the steps: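 Erythrocytic stages in infected human red cells (hematocrit 1.25%, parasitemia 0.3%) in supplemented RPMI 1640 with Albumax II. Serial dilutions incubated at 37 °C in 93% N2/4% CO2/3% O2. [3H]-hypoxanthine (0.5 µCi/well) added at 48 h, then 24 h more. Incorporation counted by scintillation. IC50 from sigmoidal curves; two independent runs in duplicate.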

Data set [6] can be described thus: Selectivity index, ratio of IC50 for rat L6 cells to IC50 for chloroquine-resistant Plasmodium falciparum K1. It is filed as toxicity, cell-based. As to conditions: read-out: Ratio IC50. The method, boiled down: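 Ratio of L6 IC50 to K1 IC50. L6 cells: Alamar blue assay after 70 h, 37 °C. K1: [3H]-hypoxanthine incorporation in infected red cells over 48 + 24 h at 37 °C under low O2. IC50s from sigmoidal curves, two independent runs in duplicate.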

Data set [7] deals with Leishmania donovani. Kind of data set: Antiprotozoal activity against Leishmania donovani MHOM/SD/62/1S-CL2D axenic amastigotes after 72 hrs. It is filed as functional, organism-based. An outline of the steps: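 L. donovani axenic amastigotes, adapted from promastigotes and grown in amastigote medium at 37 °C. 6 × 10⁴ parasites per well with 2-fold compound dilutions (DMSO ≤1%), incubated 72 h at 37 °C in humidified 5% CO₂. Growth read by tetrazolium (CellTiter) absorbance at 490 nm. IC50 from a four-parameter dose-response fit. Average of duplicate determinations.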

Data set [8] in a line: Selectivity index, ratio of IC50 for rat L6 cells to IC50 for Leishmania donovani MHOM/SD/62/1S-CL2D axenic amastigotes. It is filed as toxicity, cell-based. To be noted: read-out: Ratio IC50. An outline of the steps: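 Amastigotes: 6 × 10⁴ parasites/well with 2-fold dilutions, 72 h at 37 °C in 5% CO2. Growth read by tetrazolium CellTiter absorbance at 490 nm; IC50 from a four-parameter dose-response fit.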

Data set [9] relates to Trypanosoma brucei rhodesiense. The experiment in a line: Antitrypanosomal activity against Trypanosoma brucei rhodesiense STIB900 trypomastigotes infected in NMRI mouse assessed as survival and aparasitemic condition at 20 mg/kg, ip administered from day 3 to day 6 postinfection measured after 60 days postinfection. In kind it is functional, organism-based. Also noted: dose 20 mg/kg. An outline of the steps:
(§2)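 STIB900 acute mouse model with 4 mice per group. Compound in DMSO diluted with water to a final 10% DMSO, given intraperitoneally once daily for four days. An infected, untreated control group was included. Tail blood checked for parasitemia until day 60. Mice alive and aparasitemic at day 60 counted as cured; deaths recorded for mean survival time.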

In data set [10] the test system is Trypanosoma brucei rhodesiense. Kind of data set: Antitrypanosomal activity against Trypanosoma brucei rhodesiense STIB900 trypomastigotes infected in NMRI mouse assessed as mouse survival at 5 mg/kg, ip administered from day 3 to day 6 postinfection. It is filed as functional. As to conditions: route intraperitoneal. An outline of the steps:
as §1

Data set [11] deals with Trypanosoma brucei rhodesiense. Kind of data set: Antitrypanosomal activity against Trypanosoma brucei rhodesiense STIB900 trypomastigotes infected in NMRI mouse assessed as survival and aparasitemic condition at 5 mg/kg, ip administered from day 3 to day 6 postinfection measured after 60 days postinfection. It is filed as functional, organism-based. Set-up: dose 5 mg/kg. An outline of the steps: as §2

With `Cl.Cl.Cl.Cl.N=C(N)c1ccc(OCCCCCOc2ccc(C(=N)N)cc2Cl)c(Cl)c1`, in [1], the Survival was above 29.5 days. In addition, the IC50 in data set [2] was 11200 nM; in data set [3], 44 nM; in data set [5], 26 nM; in data set [7] it was 1450 nM. For the same molecule, the selectivity ratio in data set [4] came out at 255; in data set [6], 431; in data set [8] it was 8. The result in data set [9] was inactive.
On to `COc1cc(C(=N)N)ccc1OCCCOc1ccc(C(=N)N)cc1OC.Cl.Cl`, for which the Survival in data set [1] was above 60 days; in [10], above 52.8 days. The IC50 worked out at 114000 nM in data set [2], 23 nM in data set [3], 62 nM in data set [5] and 6890 nM in data set [7]. Moreover, the selectivity ratio in data set [4] is 4960; in data set [6], 1840; in data set [8], 17. For the same molecule, the result in data set [9] was Active.
On to `Cl.Cl.Cl.Cl.N=C(N)c1ccc(OCCCOc2ccc(C(=N)N)cc2Cl)c(Cl)c1`, for which the Survival in data set [10] was above 60 days. The IC50 came out at 24800 nM in data set [2], 4 nM in [3], 19 nM in data set [5] and 1560 nM in [7]. Moreover, the selectivity ratio stood at 6200 in data set [4], 1300 in [6] and 16 in data set [8]. Moreover, the outcome in data set [11] was Active.
As to `Cl.Cl.N=C(N)c1cccc(OCCCCCOc2cccc(C(=N)N)c2)c1`, the Survival in data set [1] stood at 18.5 days. The IC50 came out at 18400 nM in [2], 65 nM in [3], 19 nM in data set [5] and 3190 nM in data set [7]. The results for the selectivity ratio in [4], in data set [6] and in [8] were 283, 968 and 6, respectively. The outcome in data set [9] was inactive.
For the molecule `Cl.Cl.c1cc(C2=NCCN2)ccc1NCCCCCNc1ccc(C2=NCCN2)cc1`, the Survival in [10] is above 60 days. Besides, the IC50 in data set [2] came to 34500 nM; in [3] it was 1 nM; in [5], 1 nM; in data set [7] it was 254 nM. Besides, the selectivity ratio in data set [4] came to 34500; in data set [6] it was 34500; in data set [8], 136. In addition, in data set [11], the outcome was Active.
As for `Cl.Cl.c1cc(C2=NCCN2)ccc1OCCCCOc1ccc(C2=NCCN2)cc1`, the results for the Survival in [1] and in [10] were above 41.5 days and 7.8 days, respectively. The IC50 in data set [2] was 62700 nM; in data set [3], 244 nM; in [5], 31 nM; in data set [7], 3060 nM. Moreover, the selectivity ratio was 257 in [4], 2020 in data set [6] and 20 in data set [8]. Besides, the result in data set [11] was inactive.
Take `Cl.Cl.N=C(Nc1ccc(OCCCCCOc2ccc(NC(=N)c3ccccc3)cc2)cc1)c1ccccc1`: in [1], the Survival amounted to 7 days. The IC50 is 3100 nM in [2], 147 nM in data set [3], 201 nM in data set [5] and above 100000 nM in data set [7]. The selectivity ratio in [4] was 21; in data set [6] it was 15; in data set [8], below 1. The outcome in data set [9] was inactive.
Take `Cl.Cl.N=C(N)c1ccc(OCCCCCOc2ccc(C(=N)N)cc2C(N)=O)c(C(N)=O)c1`: in data set [1], the Survival is 26.5 days. Besides, the IC50 in data set [2] is above 168000 nM; in [3] it was 45 nM; in [5], 38 nM; in [7], above 50000 nM. In addition, the results for the selectivity ratio in data set [4] and in [6] were above 3730 and above 4420, respectively. Moreover, the outcome in [9] was inactive.
As for `Cl.Cl.N=C(N)c1ccc(OCCCOc2ccc(C(=N)N)cc2)cc1`, the Survival in data set [1] was 34 days. The IC50 in data set [2] was found to be 8800 nM; in [3], 7 nM; in data set [5], 6 nM; in data set [7], 1500 nM. The values for the selectivity ratio in data set [4], in data set [6] and in data set [8] were 1260, 1470 and 6, respectively. Moreover, the outcome in data set [9] was inactive.
In the case of `Cl.Cl.N=C(N)c1ccc(SCCCCCSc2ccc(C(=N)N)cc2)cc1`, the Survival in [10] is 32.3 days. Besides, the IC50 in data set [2] came to 7800 nM; in [3] it was 5 nM; in data set [5], 19 nM; in data set [7], 1270 nM. Moreover, the selectivity ratio amounted to 1560 in data set [4], 411 in data set [6] and 6 in data set [8]. Besides, the outcome in data set [11] was inactive.
With `Cl.Cl.N=C(N)c1ccc(OCCCOc2ccc(C(=N)N)cc2Br)c(Br)c1`, in data set [10], the Survival was 13 days. Besides, the IC50 in data set [2] stood at 6400 nM; in data set [3] it was 19 nM; in data set [5] it was 16 nM; in [7], 1170 nM. The selectivity ratio in data set [4] stood at 337; in data set [6] it was 400; in [8], 5. For the same molecule, the result in data set [11] was inactive.
In the case of `COc1cc(C(=N)N)ccc1OCCCCCOc1ccc(C(=N)N)cc1OC.Cl.Cl`, the Survival in data set [10] amounted to 26 days. For the same molecule, the IC50 in [2] is 162000 nM; in data set [3] it was 10 nM; in data set [5], 21 nM; in data set [7], 24000 nM. Moreover, the values for the selectivity ratio in data set [4], in data set [6] and in data set [8] were 16200, 7710 and 7, respectively. Moreover, the outcome in [11] was inactive.
`CNC(=N)c1ccc(OCCCCCOc2ccc(C(=N)NC)cc2)cc1.Cl.Cl`: the Survival was above 60 days in data set [1] and above 41 days in [10]. For the same molecule, the IC50 worked out at 152000 nM in data set [2], 24 nM in data set [3], 4 nM in data set [5] and 4690 nM in [7]. For the same molecule, the selectivity ratio came out at 6330 in [4], 38000 in [6] and 32 in data set [8]. Further, the outcome in [9] was Active.
Take `CC(C)NC(=N)c1ccc(NCCCCCNc2ccc(C(=N)NC(C)C)cc2)cc1.Cl`: the Survival in data set [10] stood at 18 days. The IC50 in data set [2] was determined as 125000 nM; in data set [3], 50 nM; in [5], 2 nM; in data set [7], 5750 nM. The values for the selectivity ratio in [4], in data set [6] and in data set [8] were 2500, 62500 and 22, respectively. Further, in [11], the result was inactive.
With `Cl.Cl.N=C(N)c1ccc(OCCCCOc2ccc(C(=N)N)cc2)cc1`, in [1], the Survival was determined as 24.8 days. For the same molecule, the IC50 in data set [2] turned out to be 4700 nM; in [3], 10 nM; in data set [5] it was 21 nM. Besides, the selectivity ratio in data set [4] was found to be 470; in data set [6], 224. Moreover, the result in [9] was inactive.
Take `Cl.c1cc(C2=NCCN2)ccc1OCCCCCOc1ccc(C2=NCCN2)cc1`: in data set [1], the Survival is above 39 days. The IC50 in data set [2] is above 178000 nM; in data set [3], 53 nM; in data set [5], 3 nM; in data set [7], 2770 nM. Also, the selectivity ratio is above 3360 in data set [4], above 59300 in data set [6] and above 64 in data set [8]. Further, the outcome in [9] was inactive.

In general, IC50 refers to the concentration needed to halve the response being measured. A low value points to inhibition by little substance.
